# Source: paper PMC11295983 (ESMO Open, 2024)
# pIC50: −log10 of the molar value. Where two headings read alike, the source gives them in different places.
# Legend:
# [1] = system: patients with advanced malignancies; conditions: monotherapy, parts 1 and 2; cited from earlier work
# pFGFR2α = conditions: based on in vivo experiments; no reference given; cited from earlier work
# advanced malignancies = conditions: monotherapy, cited from earlier work
# advanced solid tumors = test: Investigator-assessed tumor response per RECIST v1.1, FIGHT-101 part 3; assay type: in vivo, human
# [2] = system: patients with advanced solid tumor malignancies; test: Safety and tolerability; assay type: in vivo, human
# How it was run: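 Patients are ≥18 years with solid tumors that progressed after ≥1 prior line. They self-administer oral pemigatinib 9, 13.5 or 20 mg q.d. on 21-day cycles, continuous or intermittent, combined with chemotherapy, trastuzumab or anti-PD-1 antibody until progression or toxicity. Interruption and dose adjustment are allowed. AE frequency, duration and severity are summarized descriptively for patients receiving ≥1 dose.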
# phosphorylated FGFR2α = phosphorylated FGFR2α (Homo sapiens, UniProt P21802); assay type: cell-based
# phosphorylated FGFR2α, sequence (P21802 431-767 limits assumed): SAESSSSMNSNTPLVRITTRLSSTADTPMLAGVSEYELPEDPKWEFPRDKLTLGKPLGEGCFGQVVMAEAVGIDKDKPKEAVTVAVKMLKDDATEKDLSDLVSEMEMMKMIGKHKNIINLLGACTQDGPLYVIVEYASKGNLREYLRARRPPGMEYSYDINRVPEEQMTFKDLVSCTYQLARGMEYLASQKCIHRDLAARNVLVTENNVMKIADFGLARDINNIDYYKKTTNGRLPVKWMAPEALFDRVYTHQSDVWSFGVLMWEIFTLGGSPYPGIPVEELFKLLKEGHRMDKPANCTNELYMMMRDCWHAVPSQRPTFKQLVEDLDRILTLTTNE
# How it was run: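 Patients take oral pemigatinib once daily on 21-day cycles, continuous or intermittent, with combination therapy (e.g. i.v. docetaxel 75 mg/m² q3w, i.v. pembrolizumab 200 mg q3w). Steady-state trough is cycle 1 day 14, 0-24 h. Values are mean (SE) inhibition.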
# [3] = both the 9-mg and 13.5-mg doses of pemigatinib
compound,measurement,setting,value
CCN1C(=O)N(c2c(F)c(OC)cc(OC)c2F)Cc2cnc3[nH]c(CN4CCOCC4)cc3c21 [pemigatinib],"Alopecia, patients",[1],31.3%
same,"Diarrhea, patients",[1],32.0%
same,"Dose reductions, patients",[1],4.6%
same,"Dry mouth, patients",[1],38.3%
same,"Fatigue, patients",[1],39.1%
same,"Hyperphosphatemia, patients",[1],75.0%
same,Patients who discontinued pemigatinib because of TEAEs,[1],10.2%
same,"Pemigatinib interruption used to manage TEAEs, patients",[1],51.6%
same,"Stomatitis, patients",[1],34.4%
same,pIC50,pFGFR2α,7.65
same,Patients with partial responses (PRs),advanced malignancies; 128 patients in parts 1 or 2,9.4%
same,ORR among patients with FGFR mutations,advanced malignancies; parts 1 or 2,23.1%
same,ORR among patients with FGFR rearrangements,advanced malignancies; parts 1 or 2,25.0%
pemigatinib + trastuzumab [Pemi/tras],ORR (95% CI),advanced solid tumors; pemigatinib 13.5 mg ID,0%
same,Alopecia (TEAE),[2]; pemigatinib 13.5 mg ID,5 (83.3) n (%)
same,"Alopecia TEAE, patients",[2]; pemigatinib 13.5 mg ID,83.3%
same,Anemia (TEAE),[2]; pemigatinib 13.5 mg ID,2 (33.3) n (%)
same,Constipation (TEAE),[2]; pemigatinib 13.5 mg ID,2 (33.3) n (%)
same,Cough (TEAE),[2]; pemigatinib 13.5 mg ID,4 (66.7) n (%)
same,Decreased appetite (TEAE),[2]; pemigatinib 13.5 mg ID,3 (50.0) n (%)
same,Diarrhea (TEAE),[2]; pemigatinib 13.5 mg ID,3 (50.0) n (%)
same,Dry eye (TEAE),[2]; pemigatinib 13.5 mg ID,2 (33.3) n (%)
same,Dry mouth (TEAE),[2]; pemigatinib 13.5 mg ID,4 (66.7) n (%)
same,Dyspepsia (TEAE),[2]; pemigatinib 13.5 mg ID,2 (33.3) n (%)
same,Dyspnea (TEAE),[2]; pemigatinib 13.5 mg ID,2 (33.3) n (%)
same,Epistaxis (TEAE),[2]; pemigatinib 13.5 mg ID,2 (33.3) n (%)
same,Fatigue (TEAE),[2]; pemigatinib 13.5 mg ID,2 (33.3) n (%)
same,"Fatigue TEAE, patients",[2]; pemigatinib 13.5 mg ID,33.3%
same,Headache (TEAE),[2]; pemigatinib 13.5 mg ID,2 (33.3) n (%)
same,Hyperphosphatemia (TEAE),[2]; pemigatinib 13.5 mg ID,5 (83.3) n (%)
same,"Hyperphosphatemia TEAE, patients",[2]; pemigatinib 13.5 mg ID,83.3%
same,Nausea (TEAE),[2]; pemigatinib 13.5 mg ID,2 (33.3) n (%)
same,"Pemigatinib-related TEAEs, patients",[2]; pemigatinib 13.5 mg ID,83.3%
same,Pyrexia (TEAE),[2]; pemigatinib 13.5 mg ID,2 (33.3) n (%)
same,Sinusitis (TEAE),[2]; pemigatinib 13.5 mg ID,3 (50.0) n (%)
same,Stomatitis (TEAE),[2]; pemigatinib 13.5 mg ID,2 (33.3) n (%)
same,"TEAEs related to the combination partner, patients",[2]; pemigatinib 13.5 mg ID,50.0%
same,Taste disorder (TEAE),[2]; pemigatinib 13.5 mg ID,2 (33.3) n (%)
same,Upper respiratory tract infection (TEAE),[2]; pemigatinib 13.5 mg ID,2 (33.3) n (%)
same,Inhibition of FGFR2α phosphorylation at trough of steady state,phosphorylated FGFR2α; [3],exceeded 50%
pemigatinib + docetaxel [Pemi/doc],ORR (95% CI),advanced solid tumors; pemigatinib 13.5 mg ID,14.3%
same,"DOR, individual responder","advanced solid tumors; urothelial tract/bladder cancer, FGF10 amplification",12.5 months
same,Alopecia (TEAE),[2]; pemigatinib 13.5 mg ID,3 (42.9) n (%)
same,Anemia (TEAE),[2]; pemigatinib 13.5 mg ID,4 (57.1) n (%)
same,Constipation (TEAE),[2]; pemigatinib 13.5 mg ID,3 (42.9) n (%)
same,Dehydration (TEAE),[2]; pemigatinib 13.5 mg ID,5 (71.4) n (%)
same,Diarrhea (TEAE),[2]; pemigatinib 13.5 mg ID,6 (85.7) n (%)
same,"Diarrhea TEAE, patients",[2]; pemigatinib 13.5 mg ID,85.7%
same,"Dose interruptions because of TEAEs, patients",[2]; pemigatinib 13.5 mg ID,42.9%
same,Dysgeusia (TEAE),[2]; pemigatinib 13.5 mg ID,3 (42.9) n (%)
same,Fatigue (TEAE),[2]; pemigatinib 13.5 mg ID,6 (85.7) n (%)
same,"Fatigue TEAE, patients",[2]; pemigatinib 13.5 mg ID,85.7%
same,Hyperphosphatemia (TEAE),[2]; pemigatinib 13.5 mg ID,6 (85.7) n (%)
same,"Hyperphosphatemia TEAE, patients",[2]; pemigatinib 13.5 mg ID,85.7%
same,Nausea (TEAE),[2]; pemigatinib 13.5 mg ID,4 (57.1) n (%)
same,Neutropenia (TEAE),[2]; pemigatinib 13.5 mg ID,3 (42.9) n (%)
same,"Stomatitis TEAE, patients",[2]; pemigatinib 13.5 mg ID,28.6%
same,"TEAEs related to the combination partner, patients",[2]; pemigatinib 13.5 mg ID,71.4%
same,Taste disorder (TEAE),[2]; pemigatinib 13.5 mg ID,3 (42.9) n (%)
same,Vomiting (TEAE),[2]; pemigatinib 13.5 mg ID,3 (42.9) n (%)
same,Weight decreased (TEAE),[2]; pemigatinib 13.5 mg ID,3 (42.9) n (%)
same,Inhibition of FGFR2α phosphorylation at trough of steady state,phosphorylated FGFR2α; [3],exceeded 50%
pemigatinib + gemcitabine + cisplatin [Pemi/gem/cis],ORR (95% CI),advanced solid tumors; Total (all pemigatinib doses),37.5%
same,"DOR, individual responder","advanced solid tumors; pemigatinib 13.5 mg ID, anal cancer, no detectable FGF/FGFR alterations",5.8 months
same,"DOR, individual responder","advanced solid tumors; pemigatinib 13.5 mg ID, ovarian cancer, no detectable FGF/FGFR alterations",6.6 months
same,Alanine aminotransferase increased (TEAE),[2]; Total (all pemigatinib doses),4 (50.0) n (%)
same,"Alopecia TEAE, patients",[2]; Total (all pemigatinib doses),12.5%
same,Anemia (TEAE),[2]; Total (all pemigatinib doses),8 (100.0) n (%)
same,Aspartate aminotransferase increased (TEAE),[2]; Total (all pemigatinib doses),4 (50.0) n (%)
same,Blood creatinine increased (TEAE),[2]; Total (all pemigatinib doses),5 (62.5) n (%)
same,Constipation (TEAE),[2]; Total (all pemigatinib doses),5 (62.5) n (%)
same,Dehydration (TEAE),[2]; Total (all pemigatinib doses),3 (37.5) n (%)
same,Diarrhea (TEAE),[2]; Total (all pemigatinib doses),4 (50.0) n (%)
same,Dizziness (TEAE),[2]; Total (all pemigatinib doses),3 (37.5) n (%)
same,"Dose interruptions because of TEAEs, patients",[2]; Total (all pemigatinib doses),87.5%
same,"Dose reductions because of TEAEs, patients",[2]; Total (all pemigatinib doses),12.5%
same,Dry mouth (TEAE),[2]; Total (all pemigatinib doses),3 (37.5) n (%)
same,Fatigue (TEAE),[2]; Total (all pemigatinib doses),5 (62.5) n (%)
same,Hyperphosphatemia (TEAE),[2]; Total (all pemigatinib doses),4 (50.0) n (%)
same,"Hyperphosphatemia TEAE, patients",[2]; Total (all pemigatinib doses),50.0%
same,Hypokalemia (TEAE),[2]; Total (all pemigatinib doses),3 (37.5) n (%)
same,Hyponatremia (TEAE),[2]; Total (all pemigatinib doses),4 (50.0) n (%)
same,Nausea (TEAE),[2]; Total (all pemigatinib doses),5 (62.5) n (%)
same,Neutropenia (TEAE),[2]; Total (all pemigatinib doses),4 (50.0) n (%)
same,"Pemigatinib-related TEAEs, patients",[2]; Total (all pemigatinib doses),87.5%
same,Stomatitis (TEAE),[2]; Total (all pemigatinib doses),3 (37.5) n (%)
same,"TEAEs related to the combination partner, patients",[2]; Total (all pemigatinib doses),100.0%
same,Thrombocytopenia (TEAE),[2]; Total (all pemigatinib doses),5 (62.5) n (%)
same,Vomiting (TEAE),[2]; Total (all pemigatinib doses),3 (37.5) n (%)
same,White blood cell count decreased (TEAE),[2]; Total (all pemigatinib doses),4 (50.0) n (%)
same,"Anemia TEAE, patients",[2]; pemigatinib 13.5 mg ID,100.0%
same,Inhibition of FGFR2α phosphorylation at trough of steady state,phosphorylated FGFR2α; pemigatinib 13.5 mg ID,31%
pemigatinib + retifanlimab [Pemi/reti],ORR (95% CI),advanced solid tumors; Total (all pemigatinib doses),11.1%
same,"DOR, individual responder","advanced solid tumors; pemigatinib 13.5 mg CD, ovarian cancer, no detectable FGF/FGFR alterations",4.2 months
same,"DOR, individual responder","advanced solid tumors; pemigatinib 13.5 mg CD, urothelial cancer, FGF3/4/19 amplification",8.3 months
same,Alopecia (TEAE),[2]; Total (all pemigatinib doses),6 (33.3) n (%)
same,Dehydration (TEAE),[2]; Total (all pemigatinib doses),8 (44.4) n (%)
same,Diarrhea (TEAE),[2]; Total (all pemigatinib doses),7 (38.9) n (%)
same,Dry mouth (TEAE),[2]; Total (all pemigatinib doses),9 (50.0) n (%)
same,Fatigue (TEAE),[2]; Total (all pemigatinib doses),11 (61.1) n (%)
same,Hyperphosphatemia (TEAE),[2]; Total (all pemigatinib doses),11 (61.1) n (%)
same,"Hyperphosphatemia TEAE, patients",[2]; Total (all pemigatinib doses),61.1%
same,Hypomagnesemia (TEAE),[2]; Total (all pemigatinib doses),6 (33.3) n (%)
same,"Pemigatinib-related TEAEs, patients",[2]; Total (all pemigatinib doses),94.4%
same,Stomatitis (TEAE),[2]; Total (all pemigatinib doses),12 (66.7) n (%)
same,"Stomatitis TEAE, patients",[2]; Total (all pemigatinib doses),66.7%
same,"TEAEs related to the combination partner, patients",[2]; Total (all pemigatinib doses),88.9%
same,"Stomatitis TEAE, patients",[2]; pemigatinib 13.5 mg CD,77.8%
pemigatinib + pembrolizumab [Pemi/pembro],ORR (95% CI),advanced solid tumors; Total (all pemigatinib doses),26.9%
same,"DOR, individual responder","advanced solid tumors; pemigatinib 13.5 mg ID, urothelial tract/bladder cancer, FGFR3 p.S249C mutation",50.3 months
same,Alanine aminotransferase increased (TEAE),[2]; Total (all pemigatinib doses),8 (30.8) n (%)
same,Alopecia (TEAE),[2]; Total (all pemigatinib doses),11 (42.3) n (%)
same,Anemia (TEAE),[2]; Total (all pemigatinib doses),12 (46.2) n (%)
same,Aspartate aminotransferase increased (TEAE),[2]; Total (all pemigatinib doses),8 (30.8) n (%)
same,Decreased appetite (TEAE),[2]; Total (all pemigatinib doses),11 (42.3) n (%)
same,Diarrhea (TEAE),[2]; Total (all pemigatinib doses),12 (46.2) n (%)
same,"Dose interruptions because of TEAEs, patients",[2]; Total (all pemigatinib doses),57.7%
same,"Dose reductions because of TEAEs, patients",[2]; Total (all pemigatinib doses),7.7%
same,Dry eye (TEAE),[2]; Total (all pemigatinib doses),8 (30.8) n (%)
same,Dry mouth (TEAE),[2]; Total (all pemigatinib doses),9 (34.6) n (%)
same,"Fatigue TEAE, patients",[2]; Total (all pemigatinib doses),26.9%
same,Hyperphosphatemia (TEAE),[2]; Total (all pemigatinib doses),19 (73.1) n (%)
same,"Pemigatinib-related TEAEs, patients",[2]; Total (all pemigatinib doses),88.5%
same,Stomatitis (TEAE),[2]; Total (all pemigatinib doses),9 (34.6) n (%)
same,"TEAEs related to the combination partner, patients",[2]; Total (all pemigatinib doses),69.2%
same,"Alopecia TEAE, patients",[2]; pemigatinib 13.5 mg CD,55.6%
same,"Dry mouth TEAE, patients",[2]; pemigatinib 13.5 mg CD,55.6%
same,"Hyperphosphatemia TEAE, patients",[2]; pemigatinib 13.5 mg CD,55.6%
same,"Hyperphosphatemia TEAE, patients",[2]; pemigatinib 13.5 mg ID,78.6%
same,Inhibition of FGFR2α phosphorylation at trough of steady state,phosphorylated FGFR2α; [3],exceeded 50%
